Source: PubChem BioAssay
KCC2 mod: KCC2 cotransporter modulators, thallium flux, primary screen, cell-based, HEK293 KCC2, FluoZin-2 fluorescence, MLSMR. KCC2 cells, thallium flux FluoZin-2 fluorescence. 190,000 compounds, 2.2% hits. B-score of Tl+ flux slope (higher = more flux/activation; lower = inhibition) at 10 µM. Solute carrier family 12 member 5 (Homo sapiens), Q9H2X9;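 active = thallium flux slope and its plate-corrected score both differing from the plate sample mean at a set confidence after two filtering rounds, in either direction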;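 note: slope of fluorescence scaled to starting intensity during 10 to 20 s after thallium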
KCNQ1 act: potentiators or activators of KCNQ1 channel, primary screen, cell-based, thallium flux, high-throughput; Potassium voltage-gated channel subfamily KQT member 1 (Homo sapiens), P51787; CHO-K1 KCNQ1, thallium flux FluxOR fluorescence; hits give high values; B-score at 10 µM; 310,000 compounds, 0.35% hits;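 active = fluorescence ratio B-score, a plate-corrected score, at least three library SD, with initial intensity B-score within 5 SD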
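Schedule – 37 °C overnight plating, 90-min dark dye load, 20-min compound pretreatment · System – stable KCNQ1 CHO-K1 line · Probe or stimulus – thallium- and potassium-containing depolarizing buffer · Measured by – kinetic FluxOR fluorescence, 10 s baseline plus 110 s post-stimulus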
KCNK3 inh: human KCNK3 channel inhibitors, primary screen, CHO cells, FluxOR thallium flux, B-score; Potassium channel subfamily K member 3 (Homo sapiens), O14649; FluxOR fluorescence; hits give low values; B-score at 10 µM; 340,000 compounds, 0.84% hits; AID 602410, 2012;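 active = B-score under library mean minus 4 SD, starting fluorescence ratio at most library mean plus 5 SD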;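 note: more negative B-score means stronger inhibition of thallium flux through KCNK3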
KCNQ1 inh: inhibitors of human KCNQ1 channel, primary screen, cell-based, thallium flux, high-throughput; B-score at 10 µM; Potassium voltage-gated channel subfamily KQT member 1 (Homo sapiens), P51787; 310,000 compounds, 1.3% hits; CHO-K1 KCNQ1, FluxOR thallium flux fluorescence; hits give high values; AID 2642, 2010;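 active = compounds whose thallium flux B-score, printed positive for inhibition, exceeds three library SD while starting fluorescence stays within three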;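 note: channel opened by potassium depolarization with thallium stimulus after 20 min compound exposure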
KCNK9 block: KCNK9 potassium channel inhibitors, primary screen, HEK293 cells, thallium flux; AID 488922, 2010; B-score at 10 µM; FluxOR thallium flux fluorescence; hits give low values; 310,000 compounds, 1.2% hits;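 active = ratio B-score over 3 SD below the library mean, with starting fluorescence within 5 SD of its mean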;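 note: negative B-score means less thallium flux so channel inhibition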
hERG rescue: hERG rescue from dofetilide block, primary screen, cell-based, CHO-hERG, FluxOR thallium flux, dofetilide IC70 | 310,000 compounds, 0.51% hits | Voltage-gated inwardly rectifying potassium channel KCNH2 (Homo sapiens), Q12809 | activation (rescue from dofetilide block), less the hit threshold, % at 10 µM | AID 1511, 2009 | dofetilide IC70 present;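 active = activation above the mean of controls blocked by dofetilide plus 5 SD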;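 note: thallium influx through hERG after potassium depolarization seen as dye fluorescence rise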
KCNK9 inh conf: KCNK9 potassium channel inhibitors, confirmation, HEK293 cells, thallium flux, duplicate. AID 492992, 2010. 4,900 compounds, 43% hits. inhibition, % at 10 µM. shares compounds with KCNK9 block. FluxOR thallium flux fluorescence;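 active = thallium signal inhibited by more than 5 SD of the compound-free buffer control wells, on both duplicate plates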;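 note: 0% = assay buffer control wells without compound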
Kir21 sel: mouse Kir2.1 channel inhibition, confirmation, selectivity assay for KCNK9 modulator project, cell-based, HEK293, thallium flux. shares compounds with KCNK9 block. Kir2.1 cells, FluxOR thallium flux fluorescence. inhibition, % at 10 µM. 4,900 compounds, 4% hits;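 active = thallium signal drop more than 5 SD beyond the mean of the no-compound control wells, seen in both duplicate plates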;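 note: signal is fluorescence rise after thallium addition divided by baseline fluorescence; plate controls were assay buffer only for no effect and full block by chlorpromazine control for full effect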
HEK293 Tl ctr: thallium flux in non-induced HEK293 cells, confirmation, counter-screen for KCNK9 inhibitor project, cell-based, second counter screen, non-induced KCNK9-HEK293; shares compounds with KCNK9 block; FluxOR thallium flux; inhibition, % at 10 µM; 4,900 compounds, 40% hits;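 active = thallium signal drop beyond 5 SD of the untreated control mean, on both duplicate plates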;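 note: plate controls were buffer only IC0 wells for no effect and SID17386958 at its maximal inhibitory level for full effect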
* hit, by the source's call; i = inactive; x = no result given. This is a sample that favours compounds with a hit; in the whole collection about 4.1% have one here.

SMILES | KCC2 mod | KCNQ1 act | KCNK3 inh | KCNQ1 inh | KCNK9 block | hERG rescue | KCNK9 inh conf | Kir21 sel | HEK293 Tl ctr
CCOC(=O)CCSc1nc2c(c(C(F)(F)F)c1C#N)CCC2 | -0.00578 | i | i | i | i | 4.2 | i | i | i
COc1ccc(NC2CCCN(C(=O)c3ccc4[nH]c(C)c(C)c4c3)C2)cc1 (stereo not drawn) | x | i | i | i | -11.8* | -5.1 | i | i | i
N/C(=N\OC(=O)c1cccc(Cn2cc(C(F)(F)F)ccc2=O)c1)c1ccccc1 | -0.375 | i | i | i | i | -7.2 | x | x | x
Fc1ccccc1CNc1nc(-c2cccnc2)nc2ccccc12 | x | i | i | i | i | -18.6 | x | x | x
CCc1ccccc1NC(=O)/C(C#N)=C/c1ccc(Sc2ccccc2)o1 | -2.78 | i | i | i | -13.6* | -6.8 | 53.0%* | i | 51.0%*
Cc1cc(C)n(C(=O)c2ccc(C)c(Br)c2)n1 | x | i | i | i | i | -6.7 | i | i | i
CC(Cl)C(=O)N1c2ccccc2CCc2ccccc21 (stereo not drawn) | x | i | i | i | i | -10.3 | x | x | x
O=C(c1cc(Cl)ccc1F)N1CCCC(Nc2ccc3c(c2)OCCO3)C1 (stereo not drawn) | x | i | i | i | i | -14.6 | i | i | i
OCCN(CCO)c1ccc2ccccc2c1 | -0.0751 | i | i | i | i | -14.3 | x | x | x
COC(=O)c1c(NC(NC(=O)CC(C)C)C(Cl)(Cl)Cl)sc2c1CCC2 (stereo not drawn) | 1.19 | i | i | i | -9.72* | -11.8 | i | i | 49.0%*
O=C(Nc1cccc(F)c1)C1CCN(C(=O)c2ccc(Br)cc2)CC1 | x | i | i | i | i | -14.5 | i | i | i
CCCNC(=O)OC[C@H]1O[C@H](CCO/N=C/[C@@H](OC)[C@H](C)/C=C/CC(=O)OC)C=C[C@@H]1Oc1ccc(OC)cc1 | -1.63 | i | x | i | i | -3.7 | i | i | i
CC1=NOC(=O)/C1=C\c1ccc(-c2ccc(Cl)cc2Cl)o1 | x | i | i | i | i | -5.0 | i | i | i
COc1cc(CN2CCC(n3nccc3NC(=O)c3ccccc3OC)CC2)ccc1F | x | i | i | i | i | -19.3 | x | x | x
Cc1ccc2c(CC(=O)N3CCN(S(=O)(=O)c4ccccc4)CC3)coc2c1 | x | x | i | x | x | x | x | x | x
Cc1cc(N2C(=O)C3C4C=CC(C4)C3C2=O)ccc1NC(=O)c1cccs1 (stereo not drawn) | -0.0615 | i | i | i | i | 0.5 | x | x | x
CC(=O)c1ccc(OC(=O)CCN2c3ccccc3Sc3ccccc32)cc1 | -0.883 | i | i | i | -11.7* | -7.2 | 74.5%* | i | 27.5%*
CCOC(=O)C1CCN(Cc2cc(Cl)c3ccccc3c2O)CC1 | x | i | i | i | i | 0.2 | i | i | i
O=C1CCC[C@@H]2Cc3[nH]c4c(Cl)ccc(Cl)c4c3[C@@H]3CCN1[C@H]23 | x | i | i | i | i | -16.0 | x | x | x
Cc1nn(-c2ccccc2)c(Cl)c1/C=N/Nc1ccc(S(=O)(=O)Nc2ccccc2C(=O)O)cc1[N+](=O)[O-] | -1.12 | i | i | i | i | -11.0 | i | i | i
Cc1ccc(C)c(NC(=O)c2oc(=O)c3ccccc3c2-c2ccccc2)c1 | -1.11 | i | i | i | -15.2* | -9.3 | 64.5%* | i | 44.0%*
CC(=O)NC12CC3CC(C1)CC(C(=O)N(C)CC(=O)Nc1ccc(F)c(F)c1F)(C3)C2 | x | x | i | x | x | x | x | x | x
Cc1cccc(NC(=O)CN2CCN(CC(=O)NCc3ccc(Cl)cc3Cl)CC2)c1C | x | x | i | x | x | x | x | x | x
O=C(Nc1ccccn1)c1cc2cc([N+](=O)[O-])ccc2s1 | -0.374 | i | i | i | i | 1.8 | x | x | x
CCOC(=O)N1CCN(C(=O)CCN2C(=O)/C(=C\c3ccccc3OC)SC2=S)CC1 | x | i | i | i | i | -10.3 | x | x | x
SMILES | KCC2 mod | KCNQ1 act | KCNK3 inh | KCNQ1 inh | KCNK9 block | hERG rescue | KCNK9 inh conf | Kir21 sel | HEK293 Tl ctr
OCC1(CO)COC2(CCCC2)N1 | 1.59 | i | i | i | i | -4.0 | x | x | x
COc1ccc(C(=O)C2CCCN(C(=O)c3cccc(Cl)c3F)C2)cc1OC (stereo not drawn) | x | i | i | i | i | -7.8 | i | i | i
CCC(=O)Nc1cccc(-c2nc3ccc(C)cc3o2)c1 | x | i | i | i | i | -9.6 | x | x | x
CCCCCCCc1c(C#N)c(N)[nH]c(=S)c1C#N | -1.41 | i | i | 7* | i | -18.9 | i | i | i
COc1ccc(N=C2C(=O)Nc3ccc(C)c(Br)c32)cc1 | x | i | i | i | i | -5.3 | x | x | x
FC(F)(F)c1nnc(-c2ccccc2)nc1Oc1ccc(Cl)cc1Cl | x | i | i | 11* | i | -8.9 | i | i | i
CCC(C)Sc1cccc(-c2nc3ccc(Cl)cn3c2NCc2ccccc2)c1 (stereo not drawn) | x | i | i | i | i | -24.2 | x | x | x
CCn1c(C(=O)N2CCCC(C(=O)NCCCc3ccccc3)C2)cc2sccc21 (stereo not drawn) | x | i | i | i | i | -9.0 | i | i | i
